From PMC3057505 (Journal of medicinal chemistry, 2010)
“Also recorded” adds a separate entry of the source.

Experiments:
[1] = DPPH free radical scavenging assay; assay type: physicochemical; conditions: for fold less potent than quercetin in DPPH free radical scavenging: p < 0.05 vs quercetin; for DPPH free radical scavenging activity relative to quercetin: vs quercetin IC50 = 1.3 ± 1.1 μM
[2] = biological target: aggregated amyloid peptide Aβ1-40 (Homo sapiens, UniProt P05067); assay: In vitro Aβ1-40 binding affinity by fluorescence titration; conditions: for fold weaker Aβ binding affinity compared to 4: ratio of Kd vs compound 4; for decrease in Aβ binding affinity: compared to 4
Aβ plaques [3] = assay type: binding, APP/PS1 transgenic mouse
Procedure, shortened: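 Brains from 11-month-old APP/PS1 mice (Tg2576 APP Swedish × M146L PS1 line) were perfused with 4% paraformaldehyde, cryoprotected in 20% sucrose and cut into 10 μm frozen sections, three per dilution point. Sections were stained 30 min with 50 μM test compound in 9:1 PBS/EtOH, then washed in 75% EtOH, 95% EtOH and xylene. S/N was taken as plaque fluorescence over background tissue.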

Aβ plaques [4] = assay: In vivo BBB delivery to Aβ plaque-bearing PDAPP mouse brain; set-up: species or system PDAPP transgenic mice; conditions: single 50 mg/kg IP, ten-month-old PDAPP mice, sacrificed 48 h after injection
Procedure, shortened: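 Ten-month-old PDAPP transgenic mice received a single ip dose of 50 mg/kg test compound, with vehicle-only controls (10% DMSO/PBS). At 48 h they were killed by transcardial perfusion with 4% PFA in PBS. Brains were cryoprotected, frozen, sectioned, postfixed 5 min in 4% PFA, washed in PBS and mounted. Plaque fluorescence was imaged in hippocampal CA1 and dentate gyrus at 10× and 40×.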

[5] = test system: Aβ plaques in human AD brain sections; assay: Fluorescence staining of human AD brain sections; assay type: binding; conditions: 50 μM, 30 min, 9:1 PBS:EtOH, frozen sections 10 μm
Procedure, shortened: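 Frozen 10 μm sections of human AD brain and age-matched control brain. Stained 30 min with 50 μM test compound in 9:1 PBS/EtOH, made by diluting a DMSO stock to 0.50 mM in EtOH and then into PBS/EtOH. Washed in turn with 75% aqueous EtOH, 95% EtOH and xylene. Plaque staining was read by fluorescence microscopy.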

Aβ plaques [6] = conditions: APP or APP/PS1 mice; cited from earlier work

Chain of aggregated amyloid peptide Aβ1-40 (P05067 672-711 limits assumed): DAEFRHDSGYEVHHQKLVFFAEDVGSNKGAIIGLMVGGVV

SMILES: Oc1cccc(/C=C/c2ccc(/C=C/c3ccc(O)c(O)c3)cc2)c1 [Compound 15, (E,E)-1-(3-hydroxystyryl)-4-(3,4-dihydroxystyryl)benzene]
- fold less potent than quercetin in DPPH free radical scavenging [1]: 3 to 7 fold

SMILES: Oc1ccc(/C=C/c2ccc(/C=C/c3ccccc3)cc2)cc1 [Compound 11, (E,E)-1-styryl-4-(4-hydroxystyryl)benzene]
- fold weaker Aβ binding affinity compared to 4 [2]: 16 fold

SMILES: Oc1ccc(C#Cc2ccc(C#Cc3ccc(O)cc3)cc2)cc1 [Compound 17]
- fold weaker Aβ binding affinity compared to 4 [2]: 6 fold
- fold loss in specificity compared to 4 (Aβ plaques [3]; ratio of S/N vs compound 4): 2.4 fold

SMILES: Oc1ccc(/C=C/c2ccc(/C=C/c3ccc(O)cc3)cc2)cc1 [Compound 4, (E,E)-1,4-bis(4-hydroxystyryl)benzene]
- DPPH free radical scavenging activity relative to quercetin [1]: no less effective than quercetin
- BBB crossing and Aβ plaque binding in vivo (Aβ plaques [4]; 50 mg/kg): crossed the BBB and bound to Aβ plaques in vivo; also recorded: crossed the blood-brain-barrier and bound to Aβ plaques in vivo
- staining of Aβ plaques in human AD brain sections [5]: bind specifically to Aβ plaques in human brain sections

SMILES: Oc1ccc(/C=C/c2cccc(/C=C/c3ccc(O)cc3)c2)cc1 [Compound 6, (E,E)-1,3-bis(4-hydroxystyryl)benzene]
- DPPH free radical scavenging activity relative to quercetin [1]: no less effective than quercetin
- decrease in Aβ binding affinity [2]: two order of magnitude decrease

SMILES: Oc1ccc(/C=C/c2ccc(/C=C/c3cccc(O)c3)cc2)cc1 [Compound 12, (E,E)-1-(4-hydroxystyryl)-4-(3-hydroxystyryl)benzene]
- DPPH free radical scavenging activity relative to quercetin [1]: no less effective than quercetin
- fold weaker Aβ binding affinity compared to 4 [2]: 370 fold
- fold weaker Aβ binding affinity compared to 8 ([2]; ratio of Kd vs compound 8): 660 fold

SMILES: O=C(O)c1cc(/C=C/c2ccc(/C=C/c3ccc(O)c(C(=O)O)c3)c(F)c2)ccc1O [FSB]
- BBB penetration and binding to Aβ plaques (Aβ plaques [6]): penetrate the blood – brain barrier (BBB) and bind to Aβ plaques

SMILES: Oc1ccc(/C=C/c2ccc(O)cc2)cc1 [Compound 16]
- DPPH free radical scavenging activity relative to quercetin [1]: no less effective than quercetin
- decrease in Aβ binding affinity [2]: three orders of magnitude weaker

SMILES: Oc1ccc(/C=C/c2ccc(/C=C/c3ccc(O)c(O)c3)cc2)cc1 [Compound 13, (E,E)-1-(4-hydroxystyryl)-4-(3,4-dihydroxystyryl)benzene]
- fold weaker Aβ binding affinity compared to 4 [2]: 17 to 27 fold

SMILES: O=C(O)c1cc(/C=C/c2ccc(/C=C/c3ccc(O)c(C(=O)O)c3)cc2)ccc1O [Compound X-34]
- BBB penetration and binding to Aβ plaques (Aβ plaques [6]): penetrate the blood – brain barrier (BBB) and bind to Aβ plaques

SMILES: Oc1cccc(/C=C/c2ccc(/C=C/c3cccc(O)c3)cc2)c1 [Compound 8, (E,E)-1,4-bis(3-hydroxystyryl)benzene]
- BBB crossing and Aβ plaque binding in vivo (Aβ plaques [4]; 50 mg/kg): crossed the BBB and bound to Aβ plaques in vivo; also recorded: crossed the blood-brain-barrier and bound to Aβ plaques in vivo
- staining of Aβ plaques in human AD brain sections [5]: bind specifically to Aβ plaques in human brain sections

SMILES: Oc1cc(O)cc(/C=C/c2ccc(/C=C/c3cc(O)cc(O)c3)cc2)c1 [Compound 10, (E,E)-1,4-bis(3,5-dihydroxystyryl)benzene]
- fold less potent than quercetin in DPPH free radical scavenging [1]: 3 to 7 fold
- BBB crossing and Aβ plaque binding in vivo (Aβ plaques [4]): crossed the BBB and bound to Aβ plaques in vivo
- staining of Aβ plaques in human AD brain sections [5]: bind specifically to Aβ plaques in human brain sections
- fold weaker Aβ binding affinity compared to 4 [2]: 17 to 27 fold

SMILES: Oc1ccc(/C=C/c2ccccc2/C=C/c2ccc(O)cc2)cc1 [Compound 7, (E,E)-1,2-bis(4-hydroxystyryl)benzene]
- fold less potent than quercetin in DPPH free radical scavenging [1]: 3 to 7 fold
- decrease in Aβ binding affinity [2]: two order of magnitude decrease

SMILES: Oc1ccc(/C=C/c2ccc(/C=C/c3cc(O)cc(O)c3)cc2)cc1 [Compound 14, (E,E)-1-(4-hydroxystyryl)-4-(3,5-dihydroxystyryl)benzene]
- fold less potent than quercetin in DPPH free radical scavenging [1]: 3 to 7 fold
- fold weaker Aβ binding affinity compared to 4 [2]: 17 to 27 fold

SMILES: Oc1ccccc1/C=C/c1ccc(/C=C/c2ccccc2O)cc1 [Compound 9, (E,E)-1,4-bis(2-hydroxystyryl)benzene]
- fold less potent than quercetin in DPPH free radical scavenging [1]: 3 to 7 fold
- fold weaker Aβ binding affinity compared to 4 [2]: 84 fold
- Aβ binding specificity (Aβ plaques [3]; APP/PS1 mouse brain sections): good binding specificity
